Source: PMC6030392 (Neoplasia (New York, N.Y.), 2018)
Read-outs that look alike come from different tables or passages of the source. Marks after values point to notes of the source that are not given here.

What was measured:
Bcrp1 = molecular target: T1, Bcrp1 (Mus musculus, UniProt Q7TMS5); experiment: In vitro Transwell transport, MDCKII parent versus Bcrp1 transduced subline; assay type: in vitro ADME
T1 sequence (Q7TMS5 1-657): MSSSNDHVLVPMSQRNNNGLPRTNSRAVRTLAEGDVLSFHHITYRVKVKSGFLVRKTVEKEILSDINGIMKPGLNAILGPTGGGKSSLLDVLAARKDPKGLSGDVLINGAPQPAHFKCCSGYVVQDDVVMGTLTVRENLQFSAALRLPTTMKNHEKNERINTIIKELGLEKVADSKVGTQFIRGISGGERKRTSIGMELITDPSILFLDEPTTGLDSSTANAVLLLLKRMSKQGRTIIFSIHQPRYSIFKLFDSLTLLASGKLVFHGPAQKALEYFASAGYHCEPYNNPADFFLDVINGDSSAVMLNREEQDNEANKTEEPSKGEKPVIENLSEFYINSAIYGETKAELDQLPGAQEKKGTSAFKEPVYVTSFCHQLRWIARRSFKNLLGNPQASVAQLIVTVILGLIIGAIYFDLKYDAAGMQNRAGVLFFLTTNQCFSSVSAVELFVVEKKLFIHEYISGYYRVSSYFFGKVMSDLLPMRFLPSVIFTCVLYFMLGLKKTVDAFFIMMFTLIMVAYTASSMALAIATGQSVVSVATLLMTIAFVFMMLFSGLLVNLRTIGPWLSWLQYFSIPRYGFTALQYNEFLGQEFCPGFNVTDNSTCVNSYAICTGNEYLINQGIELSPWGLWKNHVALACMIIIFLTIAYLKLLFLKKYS
Method in brief: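 MDCKII parent and Bcrp1-transduced cells were grown 3 days on 3.0 μm polycarbonate Transwell filters (1 × 10⁶ cells/well) in MEM with 10% FBS at 37°C. Test compound (40 μg/ml in OptiMEM) went apical or basolateral. Inhibitor went to both sides, plus a P-gp blocker (5 μM). Sampling was every 30 min to 2 h, with half the donor refreshed each time. Wells leaking >1.5%/h were excluded. Analysis by HPLC.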

[1] = dose level of 100 mg/kg; cited from earlier work
[2] = cited from earlier work
[3] = cited from earlier work; remark: listed apart in the source
[4] = cited from earlier work; remark: listed apart in the source
[5] = system: GSC457 glioblastoma cells; experiment: Orthotopic GSC457 glioblastoma efficacy study; assay type: in vivo, murine; settings: oral 100 mg/kg/day × 7
[6] = system: intracranial Mel57-luc tumors; experiment: Intracranial Mel57-luc tumor efficacy study; assay type: in vivo, FVB nude mice; settings: oral 100 mg/kg/day × 5
Method in brief: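 WT or Abcb1a/b;Abcg2^−/− FVB nude mice received Mel57-luc cells (100,000 cells/2 μl) stereotactically 2 mm lateral, 1 mm anterior to bregma, 3 mm deep. Tumor load was set by bioluminescence before stratification to oral test compound 100 mg/kg/day for 5 days, untreated control, or combination with oral inhibitor 20–30 min earlier. Repeated imaging was expressed relative to the first measurement and log-transformed.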

[7] = cited from earlier work; remark: listed apart in the source
[8] = Recovery in acceptor compartment of Transwell; assay type: in vitro ADME; settings: after 30 minutes; transport medium pH 7.4
[9] = assay type: in vivo, FVB mice; settings: for AUC 0–7 h, brain: mean ± SE, n ≥ 7
Method in brief: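 Male FVB mice (WT, Abcg2^−/−, Abcb1a/b^−/−, Abcb1a/b;Abcg2^−/−; 8–15 weeks) got 50 mg/kg i.v. via tail vein. Groups of […] were sampled at 15 min, 1, 2, 4, 7 h by cardiac puncture (K-EDTA plasma, acidified with 1 M HCl). Brains were homogenized in pH 2 phosphate/1% BSA. Extracts (ethyl acetate) were run on HPLC in duplicate. AUC0–7h by linear trapezoidal rule; brain-to-plasma ratio per animal; two-way ANOVA with Bonferroni.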

Mdr1a (P-gp) = Mdr1a (P-gp) (Mus musculus, UniProt P21447); experiment: In vitro Transwell transport, LLC-PK1 parent versus Mdr1a transduced subline; assay type: in vitro ADME, murine; settings: temozolomide 40 μg/ml; LLC-PK1 vs LLC-Mdr1a
[10] = Stability in culture medium at 37°C; assay type: physicochemical
[11] = C57BL × DBA/2 F1 mice; cited from earlier work
[12] = Plasma pharmacokinetics of oral temozolomide; assay type: in vivo, mice; settings: 100 mg/kg oral; WT n = 18, Abcb1a/b;Abcg2^−/− n = 19
[13] = Abcb1a/b^−/− mice, 50 mg/kg i.v.

Sequence of Mdr1a (P-gp) (P21447 whole entry): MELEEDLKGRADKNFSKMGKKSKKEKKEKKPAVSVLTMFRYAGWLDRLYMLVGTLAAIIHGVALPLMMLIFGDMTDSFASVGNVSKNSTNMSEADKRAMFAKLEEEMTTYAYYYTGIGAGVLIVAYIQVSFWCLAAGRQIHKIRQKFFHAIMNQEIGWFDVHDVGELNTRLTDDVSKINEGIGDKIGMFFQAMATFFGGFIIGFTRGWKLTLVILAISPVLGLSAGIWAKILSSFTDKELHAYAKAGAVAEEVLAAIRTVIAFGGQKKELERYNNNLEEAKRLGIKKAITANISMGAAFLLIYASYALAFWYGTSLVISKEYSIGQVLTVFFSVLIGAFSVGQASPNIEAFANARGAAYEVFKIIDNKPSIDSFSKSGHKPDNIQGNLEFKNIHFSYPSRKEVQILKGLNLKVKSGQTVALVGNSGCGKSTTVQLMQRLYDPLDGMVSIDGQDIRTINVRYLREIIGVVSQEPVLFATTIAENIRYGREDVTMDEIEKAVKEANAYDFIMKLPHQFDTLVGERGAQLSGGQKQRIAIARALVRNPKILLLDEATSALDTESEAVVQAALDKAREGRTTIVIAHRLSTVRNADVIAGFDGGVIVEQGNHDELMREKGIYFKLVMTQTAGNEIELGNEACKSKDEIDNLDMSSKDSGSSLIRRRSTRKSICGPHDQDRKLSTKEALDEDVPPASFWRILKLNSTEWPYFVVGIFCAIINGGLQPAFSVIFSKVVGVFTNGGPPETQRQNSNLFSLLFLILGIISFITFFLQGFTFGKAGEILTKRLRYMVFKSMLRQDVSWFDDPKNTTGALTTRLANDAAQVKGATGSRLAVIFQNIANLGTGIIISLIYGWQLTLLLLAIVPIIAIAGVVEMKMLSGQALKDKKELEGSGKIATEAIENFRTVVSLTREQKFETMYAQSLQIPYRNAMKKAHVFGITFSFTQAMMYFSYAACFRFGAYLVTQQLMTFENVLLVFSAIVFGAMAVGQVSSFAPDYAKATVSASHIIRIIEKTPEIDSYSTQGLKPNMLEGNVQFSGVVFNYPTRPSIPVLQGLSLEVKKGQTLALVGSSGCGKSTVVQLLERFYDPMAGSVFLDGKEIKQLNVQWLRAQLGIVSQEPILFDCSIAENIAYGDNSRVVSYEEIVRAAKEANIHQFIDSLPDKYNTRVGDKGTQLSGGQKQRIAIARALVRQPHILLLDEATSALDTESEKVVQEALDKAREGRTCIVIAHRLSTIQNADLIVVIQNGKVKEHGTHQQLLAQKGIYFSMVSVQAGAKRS

For COc1cc2c(cc1OC)CN(CCc1ccc(NC(=O)c3cccc4c(=O)c5cccc(OC)c5[nH]c34)cc1)CC2 [elacridar], which “effect on Bcrp1-mediated transport of temozolomide” value (shortened to “effect on Bcrp1-mediated transport”) (Bcrp1; inhibitor 5 μM in the medium) is on record?
Its value is “almost completely abrogated”.

For C#Cc1cccc(Nc2ncnc3cc(OCCOC)c(OCCOC)cc23)c1 [erlotinib], which “effect on Bcrp1-mediated transport” value (Bcrp1; inhibitor 10 μM in the medium) is on record?
The value was “almost completely abrogated”.

Which results are given for COc1cc2ncnc(Nc3ccc(F)c(Cl)c3)c2cc1OCCCN1CCOCC1 [gefitinib]?
plasma levels [1]: about 10 μM; plasma levels achievable in patients relative to the level after 100 mg/kg [2]: about 10 fold lower; effect on Bcrp1-mediated transport of temozolomide (Bcrp1; inhibitor 10 μM in the medium): almost completely abrogated

With Cc1ccc(NC(=O)c2ccc(CN3CCN(C)CC3)cc2)cc1Nc1nccc(-c2cccnc2)n1 [imatinib] as the compound, how does the brain penetration ([3]; significantly enhanced in Abcb1a/b;Abcg2^−/− mice) read?
The brain penetration was “poor”.

What about the oral bioavailability [4] of the same compound?
The oral bioavailability was over 90%.

With CO[C@@H]1[C@@H](OC(N)=O)[C@@H](O)[C@H](Oc2ccc3c(O)c(NC(=O)c4ccc(O)c(CC=C(C)C)c4)c(=O)oc3c2C)OC1(C)C [novobiocin] as the compound, how does the “effect on Bcrp1-mediated transport” value (Bcrp1; inhibitor 50 μM in the medium) read?
The value was “not sufficient”.

With CC(=O)O[C@H]1C(=O)[C@@]2(C)[C@H]([C@H](OC(=O)c3ccccc3)[C@]3(O)C[C@H](OC(=O)[C@H](O)[C@@H](NC(=O)c4ccccc4)c4ccccc4)C(C)=C1C3(C)C)[C@]1(OC(C)=O)CO[C@@H]1C[C@@H]2O [paclitaxel] as the compound, how does the “higher brain penetration in Abcb1a/b^−/− compared to WT controls” value [3] read?
Its value is 5 fold.

For CC(=O)c1c(C)c2cnc(Nc3ccc(N4CCNCC4)cn3)nc2n(C2CCCC2)c1=O [palbociclib], which “higher brain penetration in Abcb1a/b^−/− compared to WT controls” value [3] is on record?
The value was “approximately 15 fold”.

For Cn1nnc2c(C(N)=O)ncn2c1=O [temozolomide], which “tumor growth and survival, Abcb1a/b;Abcg2^−/− compared to WT mice” value [5] is on record?
Its value is “significantly slower tumor growth and longer survival”.

What about the “antitumor efficacy against intracranial Mel57 tumors, relative to WT mice” value ([6]; Abcb1a/b;Abcg2^−/− mice) of the same compound?
The value was “significantly higher”.

And the “antitumor efficacy against intracranial Mel57 tumors” value ([6]; WT mice)?
The value was “modest efficacy”.

What about the main dose-limiting toxicity [7] of the same compound?
Its main dose-limiting toxicity is “bone marrow toxicity”.

What about the “fraction of the donor concentration recovered in the acceptor compartment” value [8] of the same compound?
The value was “at least 5%”.

And the “increase of brain accumulation compared to WT mice” value (“increase of brain accumulation” below) ([9]; Abcb1a/b;Abcg2^−/− mice, 50 mg/kg i.v., P < .001)?
Its value is 50%.

What about the “AUC 0–7 h, brain” value ([9]; Abcb1a/b;Abcg2^−/− mice, 50 mg/kg i.v.) of the same compound?
The value was 57.09 ± 1.32**^/# μg/g.h.

What about the “increase of brain accumulation” value [9, 13] of the same compound?
Its value is “about 20%”.

And the “AUC 0–7 h, brain” value [9, 13]?
The value was 44.51 ± 1.56 µg·h/g.

And the “increase of brain accumulation” value ([9]; Abcg2^−/− mice, 50 mg/kg i.v.)?
The value was 20%.

What about the “AUC 0–7 h, brain” value ([9]; Abcg2^−/− mice, 50 mg/kg i.v.) of the same compound?
Its value is 44.78 ± 1.88 µg·h/g.

What about the “AUC 0–7 h, brain” value ([9]; WT mice, 50 mg/kg i.v.) of the same compound?
The value was 36.81 ± 1.11 µg·h/g.

What about the “increase of brain penetration compared to wild-type controls” value ([9]; combined deletion of Abcb1a/b and Abcg2, P < .001) of the same compound?
The value was 1.5 fold.

And the “effect of absence of drug transporters on plasma clearance” value ([9]; knockout vs WT mice, 50 mg/kg i.v.)?
Its value is “did not affect the plasma clearance”.

What about the “transport by P-gp” value (Mdr1a (P-gp)) of the same compound?
The value was “very limited, if any, evidence for transport by P-gp”.

What about the “transport by Bcrp1” value (Bcrp1; temozolomide 40 μg/ml, MDCKII vs MDCKII-Bcrp1, zosuquidar 5 μM present) of the same compound?
The value was “clear vectorial transport by Bcrp1”.

And the half-life [10]?
Its half-life is about 30 min.

What about the oral bioavailability [11] of the same compound?
Its oral bioavailability is “almost complete”.

What about the “plasma AUC in Abcb1a/b;Abcg2^−/− versus WT mice” value [12] of the same compound?
Its value is “not significantly different”.
